Sampled rows, rich in hits. Any-hit rate of the full collection: about 2.1%.
ARFGAP1 inh: inhibitors of rat ARFGAP1 GAP activity, primary screen, biochemical, fluorescence polarization, GDP tracer; 0.26% of 360,000 active; ADP-ribosylation factor GTPase-activating protein 1 (Rattus norvegicus), Q62848; Arfgap1-stimulated ARF1 GTP hydrolysis, GDP FP detection; inhibition, % at 16.5 µM;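 active means inhibition above a per-plate limit, mean inhibition of low control wells plus 3 SD, cut at about 25% in these data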;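 further: 0% = DMSO wells with enzyme and 100% = wells lacking Arfgap1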
Target sequence (Q62848 1-136 limits assumed): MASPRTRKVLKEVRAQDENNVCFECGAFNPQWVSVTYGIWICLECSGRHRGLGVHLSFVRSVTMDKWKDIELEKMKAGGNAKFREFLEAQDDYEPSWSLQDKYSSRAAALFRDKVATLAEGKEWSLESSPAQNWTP
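Assay system: purified rat His6-Arfgap1 residues 1-136 (GAP domain); Reagent: human Δ17 ARF1 bound to GTP; Dosing: 16.5 µM single point, 1.26% DMSO; Times: GTP hydrolysis reaction 2 h at 25 °C; Signal: FP, GDP Alexa 633 tracer displaced from anti-GDP antibody, 620/688 nm; Measure: % inhibition from polarization.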
ASAP1 inh: inhibitors of human ASAP1 ArfGAP activity, primary screen, biochemical, fluorescence polarization; 0.19% of 360,000 active; AID 624377, 2012; ASAP1-stimulated ARF1 GTP hydrolysis, GDP FP detection; inhibition, % at 16.5 µM; in the data active means inhibition above about 25%;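 further: 0% = vehicle with enzyme and substrate and 100% = no enzyme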
Target sequence (Q9ULH1 325-724 limits assumed): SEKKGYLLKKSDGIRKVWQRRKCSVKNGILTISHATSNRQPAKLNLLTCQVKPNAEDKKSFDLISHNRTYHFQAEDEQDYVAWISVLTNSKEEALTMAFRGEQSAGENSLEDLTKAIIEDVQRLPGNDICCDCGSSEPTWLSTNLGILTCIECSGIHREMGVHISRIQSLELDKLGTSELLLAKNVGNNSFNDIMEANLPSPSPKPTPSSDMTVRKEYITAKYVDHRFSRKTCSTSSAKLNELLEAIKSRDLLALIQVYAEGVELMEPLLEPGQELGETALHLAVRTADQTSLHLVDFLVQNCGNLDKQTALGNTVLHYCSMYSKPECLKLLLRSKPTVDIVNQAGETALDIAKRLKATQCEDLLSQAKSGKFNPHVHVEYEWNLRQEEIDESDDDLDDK
APOBEC3A inh: APOBEC3A ssDNA deaminase inhibitors, primary screen, selectivity assay for APOBEC3G inhibitor project, biochemical, FAM/TAMRA oligo cleavage fluorescence | DNA dC->dU-editing enzyme APOBEC-3A (Homo sapiens), P31941 | recombinant A3A, FAM/TAMRA ssDNA deamination fluorescence | inhibition, % at 20 µM | 0.41% of 330,000 active | AID 493011, 2011;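 active means at least 40% inhibition at 20 µM here, with at most 30% in a related deaminase screen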;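 further: plate controls were A3A with DMSO for no effect and wells lacking A3A enzyme for full effect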
A3G deaminase: APOBEC3G DNA deaminase inhibitors, primary screen, biochemical, fluorescence, single-stranded DNA substrate, uHTS | inhibition, % at 20 µM | recombinant A3G, ssDNA deamination FAM/TAMRA fluorescence | 0.28% of 330,000 active | DNA dC->dU-editing enzyme APOBEC-3G (Homo sapiens), Q9HC16;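 active means inhibition of at least 40% at 20 µM, with no more than 30% in the related APOBEC3A deaminase screen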;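 further: plate controls were DMSO wells with A3G for no effect and wells lacking A3G enzyme for full effect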
Mot1-301 SUMO: yeast Mot1-301 growth rescue at high temperature, primary screen, SUMOylation pathway inhibitor project, S. cerevisiae, ATP luminescence, 38.5C. S. cerevisiae Mot1-301 growth rescue; percent above DMSO median, 100 means doubled. growth rescue, % at 18.8 µM. 1% of 320,000 active;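 active means every valid replicate shows activation above 250% relative to neutral control wells; inactive means the rest, any valid replicate at or below 250%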;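 further: OY570 slx delta 5 strain wells were the positive control but not used for scaling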
C2C12 statin: suppressors of statin myotoxicity in C2C12 myotubes, primary screen, cell-based, single point, plate reader; C2C12 myotubes + simvastatin, ATP luminescence, 48 h; scaled: DMSO 0, geranylgeraniol control 100; rescue of ATP level, % at 7.49 µM; 0.78% of 330,000 active; AID 602340, 2012;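 active means mean ATP rescue above about 67%, or every replicate alone reaching that limit, limit read from the data, passing the limit was not always enough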;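 further: myotubes were challenged with 10 µM simvastatin during compound exposure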
Mot1 SUMO dose: growth restoration of Mot1-301 yeast on galactose, dose response, SUMO pathway inhibitor project, whole organism, S. cerevisiae, ATP luminescence, cherry-picked samples. shares compounds with Mot1-301 SUMO. S. cerevisiae Mot1-301 galactose growth, 24 h; -100 = growth of slx-deleted rescue strain. growth activity, percent, % at 42 µM. 2,300 tested, under 10 active. AID 493004, 2010;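 active means Signal drops as the depositor expects, and the fitted half-maximal dose is no more than ten times the top valid tested dose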;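 further: more negative values mean stronger growth rescue toward the control strain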
* hit, by the source's call.

For CC(C)Sc1ccc(C(=O)Nc2ccc(F)cc2F)cn1 the results were ARFGAP1 inh 13.1, ASAP1 inh 4.5, APOBEC3A inh 1.5, A3G deaminase -6.1, Mot1-301 SUMO 537.0* and Mot1 SUMO dose -0.5.
Screening CC=Cc1ccc2n(c1=O)C[C@@H]1[C@@H](CO)[C@H](C(=O)NCCC)[C@H]2N1C(=O)c1ccccc1F (mixture of isomers) returned C2C12 statin -13.5.
O=C(Nc1ccc2oc(-c3ccccc3F)nc2c1)c1ncn[nH]1 was read as ARFGAP1 inh 6.7, ASAP1 inh 5.5, APOBEC3A inh -1.2, A3G deaminase -0.3, Mot1-301 SUMO active, C2C12 statin 8.4 and Mot1 SUMO dose 0.9.
CCn1c(Cc2ccccc2)nnc1SCC(=O)Nc1ccc(N2CCOCC2)c(Cl)c1 was read as ARFGAP1 inh -4.6, ASAP1 inh -10.7, APOBEC3A inh -1.0, A3G deaminase -2.2, Mot1-301 SUMO -16.4 and C2C12 statin -4.0.
S=C(NCCc1ccccc1)Nc1ccccc1Cl was read as ARFGAP1 inh -1.9, ASAP1 inh -3.5, APOBEC3A inh 4.9, A3G deaminase -5.7, Mot1-301 SUMO 529.9*, C2C12 statin -25.4 and Mot1 SUMO dose 0.1.
Screening CCOC(=O)C1CC(c2ccccc2)=NNC1=O (centres undefined) returned ARFGAP1 inh 7.2, ASAP1 inh -16.8, APOBEC3A inh -3.0, A3G deaminase -2.9, Mot1-301 SUMO 503.8* and Mot1 SUMO dose 0.2.
For Cc1cc(-c2nc3ncccc3o2)ccc1NC(=O)c1ccc([N+](=O)[O-])o1 the results were ARFGAP1 inh -5.2, ASAP1 inh -0.7 and C2C12 statin -16.4.
COc1ccc(S(=O)(=O)N2C[C@@H](O)COC[C@@H]3O[C@@H](CC(=O)NCCN4CCCCC4)CC[C@H]32)cc1 was read as C2C12 statin 9.8.
`COc1ccccc1NC(=O)N[C@H]1CC[C@H](CCn2cc(-c3ccccc3OC)nn2)O[C@@H]1CO` gave C2C12 statin -9.8.
`COc1ccc(-c2cnc3c(c2)C(=O)N([C@H](C)CO)C[C@H](C)[C@@H](CN(C)C(=O)NC2CCCC2)O3)cc1` gave C2C12 statin 38.5.
`CCC(=O)Nc1ccc2c(c1)OC[C@@H](C)N(C(=O)C1CCC1)C[C@H](C)[C@H](OC)CN(C)C2=O` gave C2C12 statin -0.2.
`O=C(COC(=O)Cc1ccsc1)NC1CCCCCC1` gave ARFGAP1 inh -0.3, ASAP1 inh -28.4, APOBEC3A inh -3.1, A3G deaminase -4.1, Mot1-301 SUMO 609.1*, C2C12 statin -1.4 and Mot1 SUMO dose -0.6.
Screening C[C@@H]1CN([C@@H](C)CO)S(=O)(=O)c2ccc(C#CC3CCCC3)cc2O[C@@H]1CN(C)Cc1cncnc1 returned C2C12 statin -16.4.
Screening O=C(N/N=C/c1ccccc1)c1[nH]c2ccc(Br)cc2c1-c1ccccc1 returned ARFGAP1 inh 6.8, ASAP1 inh 12.3, APOBEC3A inh 0.1, A3G deaminase -2.6, Mot1-301 SUMO 490.8* and Mot1 SUMO dose 0.4.
Screening CC(C)c1cc(N2CCOCC2)n2ncc(-c3ccccc3)c2n1 returned ARFGAP1 inh -0.1, ASAP1 inh 5.6, APOBEC3A inh 4.6, A3G deaminase 1.5, Mot1-301 SUMO 489.2*, C2C12 statin -25.3 and Mot1 SUMO dose 0.0.
For NNc1nc2sc3c(c2c(=O)n1-c1ccccc1)CCCC3 the results were ARFGAP1 inh -1.1, ASAP1 inh -2.6, APOBEC3A inh 1.0, A3G deaminase -0.7, Mot1-301 SUMO 638.7*, C2C12 statin -1.4 and Mot1 SUMO dose 0.4.
CO[C@H]1CN(C)C(=O)c2cc(NC(=O)Nc3cc(Cl)cc(Cl)c3)ccc2OC[C@@H](C)NC[C@H]1C was read as C2C12 statin -124.3.
Screening C=C(C)Cn1c(SCC(=O)N/N=C/c2ccccc2OCC(=O)O)nnc1-c1ccc(Br)cc1 returned ARFGAP1 inh 7.7, ASAP1 inh -2.8, APOBEC3A inh -1.3, A3G deaminase -8.4, Mot1-301 SUMO 571.7*, C2C12 statin 10.0 and Mot1 SUMO dose 0.1.
O=S(=O)(CCN1CCCCC1)Oc1ccc(Cl)cc1Cl was read as ARFGAP1 inh 9.8, ASAP1 inh -0.5, APOBEC3A inh 1.3, A3G deaminase -3.9, Mot1-301 SUMO 921.7* and Mot1 SUMO dose 0.7.
`O=C(Nc1ccccc1)N1C[C@@H]2[C@H](c3ccccc31)[C@@H](CO)N2C(=O)c1ccncc1` gave C2C12 statin 11.1.
Screening COc1ccccc1C(=O)Nc1ccc2c(c1)OC[C@@H](C)N(C)C[C@H](C)[C@@H](OC)CN(C)C2=O returned C2C12 statin -3.3.
Screening COc1ccc(C(=O)O/N=C(\N)c2ccccc2)cc1OC returned ARFGAP1 inh 1.9, ASAP1 inh 2.4, APOBEC3A inh 0.0, A3G deaminase -3.7, Mot1-301 SUMO 379.8*, C2C12 statin 7.6 and Mot1 SUMO dose -0.3.
Cc1ccc(S(=O)(=O)Nc2cccc3c2O[C@H](CN(C)C(=O)Nc2ccccc2)[C@@H](C)CN([C@@H](C)CO)C3=O)cc1 was read as C2C12 statin 14.7.

Compound activity deposited in PubChem BioAssay by several laboratories.
